# Assays:
# [1] = system: Corynebacterium glutamicum; test: Antibacterial activity against Corynebacterium glutamicum ATCC 13032 cultured in MHB medium assessed as no bacterial growth incubated at 20 degC for 24 hrs by microdilution susceptibility test; type: functional; conditions: ATCC 13032, 24 h
# Summary of the method: (§1)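 Broth microdilution per CLSI M07-A9 with modifications. Inoculum about 2.5–3 x 10⁴ cells/mL in Mueller-Hinton broth, mixed 1:1 with test derivative. DMSO stocks diluted in double-distilled water, final DMSO <1%. Incubation 24 h at 37 °C (20 °C for C. glutamicum). Growth and sterility controls included; oxytetracycline reference.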
# Escherichia coli [2] = test: Antibacterial activity against Escherichia coli ATCC 25922 cultured in MHB medium assessed as no bacterial growth incubated at 37 degC for 24 hrs by microdilution susceptibility test; type: functional; conditions: ATCC 25922, 24 h; summary of the method: as §1
# Pseudomonas aeruginosa [3] = test: Antibacterial activity against Pseudomonas aeruginosa PA01 DSM 19880 (ATCC 15692) cultured in MHB medium assessed as no bacterial growth incubated at 37 degC for 24 hrs by microdilution susceptibility test; type: functional; conditions: PAO1 DSM 19880 (ATCC 15692); summary of the method: as §1
# Erythrocyte = test: Hemolytic activity against human RBC incubated for 1 hr; type: cell-based
# Summary of the method: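 Heparinized human blood washed three times in warm PBS and set to 10% hct. Erythrocytes at 1% v/v final, with compound in PBS (DMSO <1%), shaken 1 h at 37 °C and then centrifuged. Supernatant absorbance read at 405 and 545 nm after PBS background subtraction. Haemolysis taken relative to 1% Triton X-100. Three independent replicates, EC50 averaged.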
# [4] = Selectivity index, ratio of EC50 for hemolytic activity against human RBC to MIC for antibacterial activity against Staphylococcus aureus ATCC 9144; type: toxicity; conditions: human red blood cells (RBC)
# Summary of the method: (§2)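 Selectivity index is the RBC haemolysis EC50 divided by the MIC against the E. coli or S. aureus reference strain.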
# [5] = Selectivity index, ratio of EC50 for hemolytic activity against human RBC to MIC for antibacterial activity against Escherichia coli ATCC 25922; type: toxicity; conditions: human red blood cells (RBC); summary of the method: as §2
# Staphylococcus aureus [6] = test: Antibacterial activity against multidrug-resistant Staphylococcus aureus N315 cultured in MHB medium assessed as reduction in bacterial growth incubated for 24 hrs by microdilution susceptibility test; type: functional; conditions: N315, 24 h
# Summary of the method: (§3)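 Broth microdilution per CLSI M07-A9 (modified). Working solutions made from concentrated DMSO stocks kept at r.t., diluted in double-distilled water, final DMSO <1%. Inoculum 1–1.2 x 10⁶ cells/mL in Mueller-Hinton broth, mixed 1:1 with compound. 37 °C, 24 h, four parallels. Read as OD₆₀₀. Where precipitation left residual OD, the point of major OD decrease was taken as the inhibitory concentration.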
# Staphylococcus aureus [7] = test: Antibacterial activity against multidrug-resistant Staphylococcus aureus 85/2082 cultured in MHB medium assessed as reduction in bacterial growth incubated for 24 hrs by microdilution susceptibility test; type: functional; conditions: 85/2082, 24 h; summary of the method: as §3
# Staphylococcus aureus [8] = test: Antibacterial activity against multidrug-resistant Staphylococcus aureus WIS cultured in MHB medium assessed as reduction in bacterial growth incubated for 24 hrs by microdilution susceptibility test; type: functional; summary of the method: as §3
# Enterococcus faecium [9] = test: Antibacterial activity against multidrug-resistant Enterococcus faecium 50673722 cultured in BHIB medium assessed as reduction in bacterial growth incubated for 24 hrs by microdilution susceptibility test; type: functional; conditions: Enterococcus faecium, 50673722, 24 h
# Summary of the method: (§4)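 Enterococci grown in Brain Heart Infusion broth, otherwise broth microdilution per CLSI M07-A9 (modified). Concentrated DMSO stocks kept at r.t. and diluted in double-distilled water, final DMSO <1%. Inoculum 1–1.2 x 10⁶ cells/mL mixed 1:1 with compound. 37 °C, 24 h, four parallels. OD₆₀₀ read-out, lowest concentration with no growth.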
# Enterococcus faecium [10] = test: Antibacterial activity against multidrug-resistant Enterococcus faecium K36-18 cultured in BHIB medium assessed as reduction in bacterial growth incubated for 24 hrs by microdilution susceptibility test; type: functional; conditions: K36-18, 24 h; summary of the method: as §4
# Enterococcus faecium [11] = test: Antibacterial activity against multidrug-resistant Enterococcus faecium 50758899 cultured in BHIB medium assessed as reduction in bacterial growth incubated for 24 hrs by microdilution susceptibility test; type: functional; conditions: Enterococcus faecium, 50758899, 24 h; summary of the method: as §4
# Enterococcus faecium [12] = test: Antibacterial activity against multidrug-resistant Enterococcus faecium TUH50-22 cultured in BHIB medium assessed as reduction in bacterial growth incubated for 24 hrs by microdilution susceptibility test; type: functional; conditions: TUH50-22, 24 h; summary of the method: as §4
# Escherichia coli [13] = test: Antibacterial activity against multidrug-resistant Escherichia coli 50579417 producing oxcillinase-48 cultured in MHB medium assessed as reduction in bacterial growth incubated for 24 hrs by microdilution susceptibility test; type: functional; conditions: Escherichia coli, 50579417, 24 h; summary of the method: as §3
# Escherichia coli [14] = test: Antibacterial activity against multidrug-resistant Escherichia coli 50676002 producing New Delhi metallo-beta-lactamase-1 cultured in MHB medium assessed as reduction in bacterial growth incubated for 24 hrs by microdilution susceptibility test; type: functional; conditions: Escherichia coli, 50676002, 24 h; summary of the method: as §3
# Pseudomonas aeruginosa [15] = test: Antibacterial activity against multidrug-resistant Pseudomonas aeruginosa K34-7 producing Verona integron encoded metallo beta-lactamse-2 cultured in MHB medium assessed as reduction in bacterial growth incubated for 24 hrs by microdilution susceptibility test; type: functional; conditions: K34-7, 24 h; summary of the method: as §3
# Pseudomonas aeruginosa [16] = test: Antibacterial activity against multidrug-resistant Pseudomonas aeruginosa K34-73 producing Verona integron encoded metallo beta-lactamse-4 cultured in MHB medium assessed as reduction in bacterial growth incubated for 24 hrs by microdilution susceptibility test; type: functional; conditions: K34-73, 24 h; summary of the method: as §3
# Pseudomonas aeruginosa [17] = test: Antibacterial activity against multidrug-resistant Pseudomonas aeruginosa 50692172 producing New Delhi metallo-beta-lactamase-1 cultured in MHB medium assessed as reduction in bacterial growth incubated for 24 hrs by microdilution susceptibility test; type: functional; conditions: Pseudomonas aeruginosa, 50692172, 24 h; summary of the method: as §3
# Pseudomonas aeruginosa [18] = test: Antibacterial activity against multidrug-resistant Pseudomonas aeruginosa 50692520 producing Verona integron encoded metallo beta-lactamse cultured in MHB medium assessed as reduction in bacterial growth incubated for 24 hrs by microdilution susceptibility test; type: functional; conditions: Pseudomonas aeruginosa, 50692520, 24 h; summary of the method: as §3
# Klebsiella pneumoniae [19] = test: Antibacterial activity against multidrug-resistant Klebsiella pneumoniae K66-45 producing New Delhi metallo-beta-lactamase-1 cultured in MHB medium assessed as reduction in bacterial growth incubated for 24 hrs by microdilution susceptibility test; type: functional; conditions: K66-45, 24 h; summary of the method: as §3
# Klebsiella pneumoniae [20] = test: Antibacterial activity against multidrug-resistant Klebsiella pneumoniae 50625602 producing oxcillinase-245 cultured in MHB medium assessed as reduction in bacterial growth incubated for 24 hrs by microdilution susceptibility test; type: functional; conditions: Klebsiella pneumoniae, 50625602, 24 h; summary of the method: as §3
# Klebsiella pneumoniae [21] = test: Antibacterial activity against multidrug-resistant Klebsiella pneumoniae 50667959 producing Verona integron encoded metallo beta-lactamse-1 cultured in MHB medium assessed as reduction in bacterial growth incubated for 24 hrs by microdilution susceptibility test; type: functional; conditions: Klebsiella pneumoniae, 50667959, 24 h; summary of the method: as §3
# Acinetobacter baumannii [22] = test: Antibacterial activity against multidrug-resistant Acinetobacter baumannii K12-21 producing oxcillinase-58 cultured in MHB medium assessed as reduction in bacterial growth incubated for 24 hrs by microdilution susceptibility test; type: functional; conditions: K12-21, 24 h; summary of the method: as §3
# Acinetobacter baumannii [23] = test: Antibacterial activity against multidrug-resistant Acinetobacter baumannii K44-35 producing oxcillinase-23 cultured in MHB medium assessed as reduction in bacterial growth incubated for 24 hrs by microdilution susceptibility test; type: functional; conditions: K44-35, 24 h; summary of the method: as §3
Structure (SMILES),MIC [1],MIC (Escherichia coli [2]),MIC (Pseudomonas aeruginosa [3]),EC50 (Erythrocyte),selectivity ratio [4],selectivity ratio [5],MIC (Staphylococcus aureus [6]),MIC (Staphylococcus aureus [7]),MIC (Staphylococcus aureus [8]),MIC (Enterococcus faecium [9]),MIC (Enterococcus faecium [10]),MIC (Enterococcus faecium [11]),MIC (Enterococcus faecium [12]),MIC (Escherichia coli [13]),MIC (Escherichia coli [14]),MIC (Pseudomonas aeruginosa [15]),MIC (Pseudomonas aeruginosa [16]),MIC (Pseudomonas aeruginosa [17]),MIC (Pseudomonas aeruginosa [18]),MIC (Klebsiella pneumoniae [19]),further results
NCCNC(=O)C(CN)(Cc1ccc(C(F)(F)F)cc1)Cc1ccc(C(F)(F)F)cc1,4 µg/mL,16 µg/mL,32 µg/mL,289 µg/mL,36,18,> 32 µg/mL,> 32 µg/mL,> 32 µg/mL,16 µg/mL,16 µg/mL,32 µg/mL,8 µg/mL,> 32 µg/mL,> 32 µg/mL,> 32 µg/mL,> 32 µg/mL,> 32 µg/mL,> 32 µg/mL,> 32 µg/mL,MIC (Klebsiella pneumoniae [20]): 32 µg/mL; MIC (Klebsiella pneumoniae [21]): 32 µg/mL; MIC (Acinetobacter baumannii [22]): > 32 µg/mL; MIC (Acinetobacter baumannii [23]): > 32 µg/mL
NCCNC(=O)C(CN)(Cc1cc(C(F)(F)F)cc(C(F)(F)F)c1)Cc1cc(C(F)(F)F)cc(C(F)(F)F)c1,1 µg/mL,4 µg/mL,4 µg/mL,48 µg/mL,12,12,16 µg/mL,16 µg/mL,16 µg/mL,8 µg/mL,8 µg/mL,4 µg/mL,8 µg/mL,16 µg/mL,16 µg/mL,> 32 µg/mL,32 µg/mL,32 µg/mL,> 32 µg/mL,32 µg/mL,MIC (Klebsiella pneumoniae [20]): 16 µg/mL; MIC (Klebsiella pneumoniae [21]): 16 µg/mL; MIC (Acinetobacter baumannii [22]): 8 µg/mL; MIC (Acinetobacter baumannii [23]): 16 µg/mL
NCCNC(=O)C(CN)(Cc1cc(Br)cc(Br)c1)Cc1cc(Br)cc(Br)c1,2 µg/mL,4 µg/mL,4 µg/mL,58 µg/mL,29,15,8 µg/mL,8 µg/mL,16 µg/mL,8 µg/mL,8 µg/mL,8 µg/mL,8 µg/mL,8 µg/mL,16 µg/mL,> 32 µg/mL,32 µg/mL,> 32 µg/mL,> 32 µg/mL,32 µg/mL,MIC (Klebsiella pneumoniae [20]): 8 µg/mL; MIC (Klebsiella pneumoniae [21]): 16 µg/mL; MIC (Acinetobacter baumannii [22]): 32 µg/mL; MIC (Acinetobacter baumannii [23]): 32 µg/mL
NCCNC(=O)C(CN)(Cc1ccccc1C(F)(F)F)Cc1ccccc1C(F)(F)F,8 µg/mL,32 µg/mL,64 µg/mL,312 µg/mL,10,10,> 32 µg/mL,> 32 µg/mL,> 32 µg/mL,32 µg/mL,> 32 µg/mL,> 32 µg/mL,> 32 µg/mL,> 32 µg/mL,> 32 µg/mL,> 32 µg/mL,> 32 µg/mL,> 32 µg/mL,> 32 µg/mL,> 32 µg/mL,MIC (Klebsiella pneumoniae [20]): > 32 µg/mL; MIC (Klebsiella pneumoniae [21]): > 32 µg/mL; MIC (Acinetobacter baumannii [22]): > 32 µg/mL; MIC (Acinetobacter baumannii [23]): > 32 µg/mL

# Source: ChEMBL document CHEMBL4311965, “Antimicrobial activity of amphipathic α,α-disubstituted β-amino amide derivatives against ESBL - CARBA producing multi-resistant bacteria; effect of halogenation, lipophilicity and cationic character” (Eur J Med Chem, 2019)
